This note sets out measurements from ChEMBL document CHEMBL1151739, “Probes for narcotic receptor mediated phenomena. 37. Synthesis and opioid binding affinity of the final pair of oxide-bridged phenylmorphans, the ortho- and para-b-isomers and their N-phenethyl analogues, and the synthesis of the N-phenethyl analogues of the ortho- and para-d-isomers” (J Med Chem, 2008).

The target of assay [1] is T1, Mu-type opioid receptor (Homo sapiens, UniProt P35372). Put plainly: Binding affinity to mu opioid receptor.
T1 sequence (P35372 whole entry): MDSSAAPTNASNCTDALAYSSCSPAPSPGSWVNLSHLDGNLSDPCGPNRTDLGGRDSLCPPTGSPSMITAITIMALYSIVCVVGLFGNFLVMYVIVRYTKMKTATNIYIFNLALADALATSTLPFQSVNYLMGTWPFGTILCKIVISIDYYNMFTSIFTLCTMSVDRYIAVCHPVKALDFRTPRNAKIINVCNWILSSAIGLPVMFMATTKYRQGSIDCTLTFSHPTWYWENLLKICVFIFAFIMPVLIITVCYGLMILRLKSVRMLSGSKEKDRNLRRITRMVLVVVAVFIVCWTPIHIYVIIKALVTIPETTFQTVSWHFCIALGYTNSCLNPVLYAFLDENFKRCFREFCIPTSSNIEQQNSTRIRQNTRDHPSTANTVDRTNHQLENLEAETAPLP
The target in assay [2] is Kappa-type opioid receptor (Homo sapiens, UniProt P41145). Put plainly: Displacement of [125I]IOXY from human recombinant kappa opioid receptor expressed in CHO cells. It is filed as cell-based. A digest of the protocol: (§1)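 Radioligand displacement run in CHO cells stably transfected to express the μ-, δ- or κ-opioid receptor, each receptor in its own line. The method follows the authors' earlier procedure. Each value comes from n=3 determinations.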
Chain of Kappa-type opioid receptor (P41145 whole entry): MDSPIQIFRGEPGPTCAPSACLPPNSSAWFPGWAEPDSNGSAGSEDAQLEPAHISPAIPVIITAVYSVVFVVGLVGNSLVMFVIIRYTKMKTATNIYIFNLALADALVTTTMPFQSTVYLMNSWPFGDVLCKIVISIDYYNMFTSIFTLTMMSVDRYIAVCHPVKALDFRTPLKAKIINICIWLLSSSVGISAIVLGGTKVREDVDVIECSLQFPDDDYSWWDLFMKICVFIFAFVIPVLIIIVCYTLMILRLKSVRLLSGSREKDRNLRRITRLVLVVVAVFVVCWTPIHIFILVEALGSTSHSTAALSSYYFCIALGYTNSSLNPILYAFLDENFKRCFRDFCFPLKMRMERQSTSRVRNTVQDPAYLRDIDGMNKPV
For orientation: In a radioligand displacement assay an active substance lowers the binding of a labelled ligand.

Assay [3] deals with T1, Mu-type opioid receptor. Put plainly: Displacement of [125I]IOXY from human recombinant mu opioid receptor expressed in CHO cells. It counts as cell-based. The method, boiled down: as §1
Assay [4] has as its target Delta-type opioid receptor (Homo sapiens, UniProt P41143). Put plainly: Displacement of [125I]IOXY from human recombinant delta opioid receptor expressed in CHO cells. It is filed as cell-based. The method, boiled down: as §1

The structures appear in SMILES notation.

Chain of Delta-type opioid receptor (P41143 whole entry): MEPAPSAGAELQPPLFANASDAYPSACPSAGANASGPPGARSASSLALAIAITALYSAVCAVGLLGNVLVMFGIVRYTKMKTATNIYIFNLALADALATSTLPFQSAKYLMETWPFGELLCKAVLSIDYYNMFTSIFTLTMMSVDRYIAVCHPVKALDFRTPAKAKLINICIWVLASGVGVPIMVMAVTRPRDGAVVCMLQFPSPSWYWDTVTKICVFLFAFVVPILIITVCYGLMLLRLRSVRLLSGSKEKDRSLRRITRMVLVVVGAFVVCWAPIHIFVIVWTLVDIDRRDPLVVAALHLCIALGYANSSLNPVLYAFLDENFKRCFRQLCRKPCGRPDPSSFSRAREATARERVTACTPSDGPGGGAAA

A word on the Ki: it is the equilibrium dissociation constant of an inhibitor or competing ligand from its target. `Oc1cccc2c1O[C@@H]1[C@@H]3CCC[C@]21CCN3CCc1ccccc1`: the Ki in assay [1] worked out at 7 nM.

Take `Oc1ccc2c(c1)[C@]13CCC[C@H](C1)N(CCc1ccccc1)C[C@@H]3O2` (relative stereo): the inhibitory constant (Ki) in assay [2] worked out at 560 nM; in assay [3] it was 1220 nM; in assay [4] it was 2530 nM.
